In ChEMBL document CHEMBL1126625, “7-Azetidinylquinolones as antibacterial agents. Synthesis and structure-activity relationships” (J Med Chem, 1993):
In brackets after ≈: the same amount, converted by molar mass.

Columns and labels:
Mus musculus [1] = experiment: Blood level after oral administration in mice (50 mg/kg) was determined (area under the concentration-time curve recorded at 0.5, 1, 2, and 4 hour after dosing); assay type: ADME, organism-based; parameters: dose 50 mg/kg, time < 4 hr, route oral; conditions: in vivo
Procedure, shortened: (§1)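 Single oral dose of 50 mg/kg to mice. Blood taken from groups of six mice at 0.5, 1, 2 and 4 h after dosing. Serum levels measured by disk agar diffusion bioassay with Bacillus subtilis ATCC 6633 on Seed Agar, plates incubated 18 h at 37 °C, giving total activity in serum. AUC 0-4 h expressed as μg/mL […].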

Bacillus cereus = experiment: Minimum inhibitory concentration (MIC) preventing growth of Bacillus cereus; assay type: functional
Bacillus subtilis = experiment: Minimum inhibitory concentration (MIC) preventing growth of Bacillus subtilis; assay type: functional
Escherichia coli [2] = experiment: Minimum inhibitory concentration (MIC)preventing growth of Escherichia coli; assay type: functional
Escherichia coli [3] = experiment: Efficacy on systemic infections after oral administration in mice was determined against Escherichia coli HM-42; assay type: functional
Procedure, shortened: (§2)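 Mouse protection test using 4 groups of 10 mice. Mice were infected intraperitoneally with a bacterial suspension slightly above LD100. A single oral dose was given immediately after infection, with four doses, one per group, chosen from in vitro activity. Survival was scored after one week, and ED50 (total mg/kg protecting 50% of mice) was interpolated from group survival rates.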

Klebsiella pneumoniae = experiment: Minimum inhibitory concentration (MIC)preventing growth of Klebsiella pneumoniae; assay type: functional
Morganella morganii = experiment: Minimum inhibitory concentration (MIC) preventing growth of Morganella morganii; assay type: functional
Pseudomonas aeruginosa [4] = experiment: Efficacy on systemic infections after oral administration in mice was determined against Pseudomonas aeruginosa HS-116; assay type: functional; procedure, shortened: as §2
Proteus vulgaris = experiment: Minimum inhibitory concentration (MIC) preventing growth of Proteus vulgaris; assay type: functional
[5] = test system: Staphylococcus epidermidis; experiment: Minimum inhibitory concentration (MIC) preventing growth of Staphylococcus epidermidis; assay type: functional
Staphylococcus aureus [6] = experiment: Minimum inhibitory concentration (MIC) preventing growth of […]; assay type: functional
Staphylococcus aureus [7] = experiment: Efficacy on systemic infections after oral administration in mice was determined against […] HS-93; assay type: functional; procedure, shortened: as §2
Enterococcus faecalis = experiment: Minimum inhibitory concentration (MIC) preventing growth of Streptococcus faecalis ATCC 10541; assay type: functional
Enterobacter cloacae = experiment: Minimum inhibitory concentration (MIC)preventing growth of Enterobacter cloacae; assay type: functional
Pseudomonas aeruginosa [8] = experiment: Minimum inhibitory concentration (MIC)preventing growth of Pseudomonas aeruginosa; assay type: functional
Mus musculus [9] = experiment: Blood level after oral administration in mice (50 mg/kg) was determined by bioassay procedure and represent total activity present in the serum; assay type: ADME, organism-based; conditions: in vivo; procedure, shortened: as §1

| Compound | AUC (Mus musculus [1]) [ng·h/mL] | MIC (Bacillus cereus) [µg/mL] | MIC (Bacillus subtilis) [µg/mL] | MIC (Escherichia coli [2]) [µg/mL] | MIC (Klebsiella pneumoniae) [µg/mL] | MIC (Morganella morganii) [µg/mL] | MIC (Proteus vulgaris) [µg/mL] | MIC [5] [µg/mL] | MIC (Staphylococcus aureus [6]) [µg/mL] | MIC (Enterococcus faecalis) [µg/mL] | MIC (Enterobacter cloacae) [µg/mL] | MIC (Pseudomonas aeruginosa [8]) [µg/mL] | AUC (Mus musculus [9]) [ng·h/mL] | ED50 (Escherichia coli [3]) [mg/kg] | ED50 (Pseudomonas aeruginosa [4]) [mg/kg] | ED50 (Staphylococcus aureus [7]) [mg/kg] |
| --- | --- | --- | --- | --- | --- | --- | --- | --- | --- | --- | --- | --- | --- | --- | --- | --- |
| CN(C)C1(C)CN(c2cc3c(cc2F)c(=O)c(C(=O)O)cn3C2CC2)C1 |  | 0.25 (≈ 0.696 µM) | 0.06 (≈ 0.167 µM) | 0.25 (≈ 0.696 µM) | 0.25 (≈ 0.696 µM) | 0.25 (≈ 0.696 µM) | 0.5 (≈ 1.39 µM) | 0.25 (≈ 0.696 µM) | 0.25 (≈ 0.696 µM) | 2 (≈ 5.56 µM) | 0.25 (≈ 0.696 µM) | 4 (≈ 11.1 µM) |  | 2.7 | 296 | 16.1 |
| CNC1(C)CN(c2cc3c(cc2F)c(=O)c(C(=O)O)cn3C(C)(C)C)C1 |  | 0.25 (≈ 0.692 µM) | 0.06 (≈ 0.166 µM) | 0.25 (≈ 0.692 µM) | 0.06 (≈ 0.166 µM) | 0.5 (≈ 1.38 µM) | 0.5 (≈ 1.38 µM) | 0.25 (≈ 0.692 µM) | 0.25 (≈ 0.692 µM) | 0.5 (≈ 1.38 µM) | 0.25 (≈ 0.692 µM) | 4 (≈ 11.1 µM) | 4600 |  |  |  |
| CN(C)C1CN(c2cc3c(cc2F)c(=O)c(C(=O)O)cn3C2CC2)C1 | 10600 | 0.12 (≈ 0.347 µM) | 0.015 (≈ 0.0434 µM) | 0.06 (≈ 0.174 µM) | 0.015 (≈ 0.0434 µM) | 0.12 (≈ 0.347 µM) | 0.12 (≈ 0.347 µM) | 0.12 (≈ 0.347 µM) | 0.12 (≈ 0.347 µM) | 1 (≈ 2.9 µM) | 0.06 (≈ 0.174 µM) | 2 (≈ 5.79 µM) |  | 1.3 | 44.5 | 35.6 |
| CCn1cc(C(=O)O)c(=O)c2cc(F)c(N3CC(C)(N)C3)c(F)c21 |  | 0.5 (≈ 1.48 µM) | 0.12 (≈ 0.356 µM) | 0.12 (≈ 0.356 µM) | 0.015 (≈ 0.0445 µM) | 0.12 (≈ 0.356 µM) | 1 (≈ 2.96 µM) | 0.5 (≈ 1.48 µM) | 0.5 (≈ 1.48 µM) | 2 (≈ 5.93 µM) | 0.12 (≈ 0.356 µM) | 2 (≈ 5.93 µM) |  | 4.1 | 57.3 | 8.2 |
| CC1(N)CN(c2cc3c(cc2F)c(=O)c(C(=O)O)cn3C(C)(C)C)C1 |  | 0.25 (≈ 0.72 µM) | 0.06 (≈ 0.173 µM) | 0.12 (≈ 0.345 µM) | 0.12 (≈ 0.345 µM) | 0.25 (≈ 0.72 µM) | 0.25 (≈ 0.72 µM) | 0.12 (≈ 0.345 µM) | 0.25 (≈ 0.72 µM) | 0.5 (≈ 1.44 µM) | 0.25 (≈ 0.72 µM) | 2 (≈ 5.76 µM) | 5400 |  |  |  |
| CNC1(C)CN(c2c(F)cc3c(=O)c(C(=O)O)cn(C4CC4)c3c2F)C1 | 15800 | 0.5 (≈ 1.38 µM) | 0.12 (≈ 0.33 µM) | 0.12 (≈ 0.33 µM) | 0.12 (≈ 0.33 µM) | 0.12 (≈ 0.33 µM) | 1 (≈ 2.75 µM) | 0.5 (≈ 1.38 µM) | 0.5 (≈ 1.38 µM) | 1 (≈ 2.75 µM) | 0.12 (≈ 0.33 µM) | 2 (≈ 5.5 µM) |  | 1.4 | 27.2 | 15 |

Further lines, with some results ahead:

| AUC (Mus musculus [1]) [ng·h/mL] | MIC (Bacillus cereus) [µg/mL] | MIC (Bacillus subtilis) [µg/mL] | MIC (Escherichia coli [2]) [µg/mL] | MIC (Klebsiella pneumoniae) [µg/mL] | MIC (Morganella morganii) [µg/mL] | MIC (Proteus vulgaris) [µg/mL] | MIC [5] [µg/mL] | MIC (Staphylococcus aureus [6]) [µg/mL] | MIC (Enterococcus faecalis) [µg/mL] | MIC (Enterobacter cloacae) [µg/mL] | MIC (Pseudomonas aeruginosa [8]) [µg/mL] | AUC (Mus musculus [9]) [ng·h/mL] | Compound | ED50 (Escherichia coli [3]) [mg/kg] | ED50 (Pseudomonas aeruginosa [4]) [mg/kg] | ED50 (Staphylococcus aureus [7]) [mg/kg] |
| --- | --- | --- | --- | --- | --- | --- | --- | --- | --- | --- | --- | --- | --- | --- | --- | --- |
| 7000 | 0.12 (≈ 0.362 µM) | 0.06 (≈ 0.181 µM) | 0.06 (≈ 0.181 µM) | 0.12 (≈ 0.362 µM) | 0.06 (≈ 0.181 µM) | 0.06 (≈ 0.181 µM) | 0.12 (≈ 0.362 µM) | 0.12 (≈ 0.362 µM) | 0.5 (≈ 1.51 µM) | 0.12 (≈ 0.362 µM) | 0.5 (≈ 1.51 µM) |  | CC1(N)CN(c2cc3c(cc2F)c(=O)c(C(=O)O)cn3C2CC2)C1 | 2.7 | 62.2 | 36.1 |
|  | 0.06 (≈ 0.165 µM) | 0.015 (≈ 0.0412 µM) | 0.015 (≈ 0.0412 µM) | 0.015 (≈ 0.0412 µM) | 0.015 (≈ 0.0412 µM) | 0.12 (≈ 0.329 µM) | 0.06 (≈ 0.165 µM) | 0.06 (≈ 0.165 µM) | 0.25 (≈ 0.686 µM) | 0.015 (≈ 0.0412 µM) | 0.5 (≈ 1.37 µM) |  | CC1(N)CN(c2c(F)c(N)c3c(=O)c(C(=O)O)cn(C4CC4)c3c2F)C1 | 3.3 | 71 | 7.2 |
| 3000 | 0.12 (≈ 0.378 µM) | 0.03 (≈ 0.0945 µM) | 0.03 (≈ 0.0945 µM) | 0.03 (≈ 0.0945 µM) | 0.03 (≈ 0.0945 µM) | 0.12 (≈ 0.378 µM) | 0.12 (≈ 0.378 µM) | 0.25 (≈ 0.788 µM) | 0.5 (≈ 1.58 µM) | 0.03 (≈ 0.0945 µM) | 0.25 (≈ 0.788 µM) |  | NC1CN(c2cc3c(cc2F)c(=O)c(C(=O)O)cn3C2CC2)C1 | 3.6 | 82.2 | 44 |
|  | 0.06 (≈ 0.143 µM) | 0.015 (≈ 0.0357 µM) | 0.03 (≈ 0.0715 µM) | 0.03 (≈ 0.0715 µM) | 0.12 (≈ 0.286 µM) | 0.12 (≈ 0.286 µM) | 0.06 (≈ 0.143 µM) | 0.06 (≈ 0.143 µM) | 0.25 (≈ 0.596 µM) | 0.06 (≈ 0.143 µM) | 0.5 (≈ 1.19 µM) |  | CC1(N)CN(c2c(F)cc3c(=O)c(C(=O)O)cn(-c4ccc(F)cc4)c3c2Cl)C1 | 0.4 | 54.9 | 1.1 |
| 20000 | 0.12 (≈ 0.344 µM) | 0.03 (≈ 0.0859 µM) | 0.06 (≈ 0.172 µM) | 0.03 (≈ 0.0859 µM) | 0.12 (≈ 0.344 µM) | 0.25 (≈ 0.716 µM) | 0.12 (≈ 0.344 µM) | 0.12 (≈ 0.344 µM) | 0.5 (≈ 1.43 µM) | 0.06 (≈ 0.172 µM) | 0.5 (≈ 1.43 µM) |  | CC1(N)CN(c2c(F)cc3c(=O)c(C(=O)O)cn(C4CC4)c3c2F)C1 | 3.1 | 65.7 | 13 |
